Assay outcomes: PubChem BioAssay, The Scripps Research Institute Molecular Screening Center
Hits are enriched below; roughly 2% of the tested compounds scored in any of these assays.
M5 PAM = human M5 muscarinic receptor positive allosteric modulators, primary screen, CHO-K1 cells, Fluo-8 calcium fluorescence. Muscarinic acetylcholine receptor M5 (Homo sapiens), P08912. CHO-K1 hM5, ACh EC20 PAM; 0% = ACh EC20, 100% = ACh EC100. activation, % at 3 µM. actives 0.3% (n = 360,000);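 active means activation above the run cutoff, the mean activation of all test compounds plus 3 SD, cut at about 18% in these data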
Target sequence (P08912 whole entry, looked up): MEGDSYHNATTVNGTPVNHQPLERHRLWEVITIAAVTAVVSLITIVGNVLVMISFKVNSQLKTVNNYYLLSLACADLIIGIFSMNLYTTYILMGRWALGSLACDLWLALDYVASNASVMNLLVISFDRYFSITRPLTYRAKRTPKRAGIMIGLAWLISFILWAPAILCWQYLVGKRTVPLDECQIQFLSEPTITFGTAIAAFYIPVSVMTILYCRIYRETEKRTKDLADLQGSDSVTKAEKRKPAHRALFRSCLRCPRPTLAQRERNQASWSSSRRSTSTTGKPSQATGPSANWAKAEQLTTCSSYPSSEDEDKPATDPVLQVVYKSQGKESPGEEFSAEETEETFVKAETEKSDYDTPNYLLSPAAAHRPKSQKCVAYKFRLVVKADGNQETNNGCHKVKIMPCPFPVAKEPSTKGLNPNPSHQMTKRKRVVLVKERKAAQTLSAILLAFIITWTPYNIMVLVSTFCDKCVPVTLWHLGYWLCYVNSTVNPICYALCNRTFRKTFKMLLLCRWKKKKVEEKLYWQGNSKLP
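system = human M5 receptor in CHO-K1 cells | reagent = EC20 acetylcholine as agonist stimulus | compound dosing = single-point, 3 µM nominal | incubation = Fluo-8 loading 80 min at 37 °C plus 30 min room temperature | detection = Fluo-8 calcium dye fluorescence, kinetic read | benchmarks = low control EC20 acetylcholine (0%), high control EC100 acetylcholine (100%)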
M1 PAM = human M1 muscarinic receptor positive allosteric modulators, primary screen, CHO-K1 cells, Fluo-8 calcium fluorescence, 1536-well | Muscarinic acetylcholine receptor M1 (Homo sapiens), P11229 | CHO-K1 hM1, ACh EC20; 0% = ACh EC20, 100% = maximal ACh | activation, % at 3 µM | actives 0.088% (n = 360,000) | AID 588819, 2011; in the data active means activation above about 19%, passing the limit was not always enough
CHRM5 antagonist = human M5 muscarinic receptor antagonists, primary screen, CHO cells, Fluo-8 calcium fluorescence. Muscarinic acetylcholine receptor M5 (Homo sapiens), P08912. CHO-hM5 cells, ACh EC80. inhibition, % at 3 µM. actives 0.59% (n = 360,000). AID 624040, 2012;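 active means inhibition above a per-plate cutoff, the mean of that plate's test compounds plus 3 SD, cut at about 27% in these data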;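 further: 0% = acetylcholine EC80 with DMSO and 100% = DMSO without agonist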
M1 antag = human M1 muscarinic receptor antagonists, primary screen, CHO-K1 cells, Fluo-8 calcium fluorescence, 1536-well; Muscarinic acetylcholine receptor M1 (Homo sapiens), P11229; CHO-K1 hM1, ACh EC80 antagonist; inhibition, % at 3 µM; actives 1.3% (n = 360,000); AID 588852, 2011;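 active means percent inhibition above its own plate's cutoff, namely the mean of that plate's compound wells plus 3 SD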;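 further: peak over basal fluorescence ratio during 140 s after agonist addition; 0% = ACh EC80 plus DMSO and 100% = DMSO alone without agonist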
CHRM5 agonist = human M5 muscarinic receptor agonists, primary screen, CHO-K1 cells, Fluo-8 calcium fluorescence; AID 624037, 2012; activation, % at 3 µM; Muscarinic acetylcholine receptor M5 (Homo sapiens), P08912; CHO-K1 hM5 cells; 0% DMSO wells, 100% maximal acetylcholine response; actives 0.19% (n = 360,000);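 active means activation above the run's mean over test compounds plus 3 SD, cut at about 23% in these data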;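 further: signal is peak over basal fluorescence ratio across the kinetic read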
M1 ag = human M1 muscarinic receptor agonists, primary screen, Fluo-8 calcium fluorescence, CHO-K1 cells, HTS. Muscarinic acetylcholine receptor M1 (Homo sapiens), P11229. CHO-K1 hM1, agonist mode; 0% DMSO, 100% acetylcholine EC100. activation, % at 3 µM. actives 0.33% (n = 360,000). AID 588814, 2011;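 active means activation above the run's mean compound activation plus 3 SD, cut at about 16% in these data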;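 further: peak over basal fluorescence ratio within a 140 s kinetic read after compound addition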
* marks the source's active call; other numbers are inactive results; . = no result shown.

SMILES	M5 PAM	M1 PAM	CHRM5 antagonist	M1 antag	CHRM5 agonist	M1 ag
COc1c(/C=C2/C(=O)NC(=O)N(C)C2=O)c(CCN(C)C(=O)c2ccccc2)cc2c1OCO2	2	5	0	-6	1	-1
C#CC[N+]1(C)[C@@H]2CC(OC(=O)C(CO)c3ccccc3)C[C@H]1C(O)C2 (some centres undefined)	-22	-27	98*	101*	-9	-10
O=S(=O)(c1cccc(C(F)(F)F)c1)N1Cc2ccccc2-n2nncc2C1	-5	-12	-2	21	2	1
CCOC(=O)[C@]12Cc3cc(OC)ccc3[C@H]1N(C1CCCCC1)C(=O)c1ccccc12	9	.	3	.	20	.
CN(C)P(=NC(=S)c1cccn1C)(N(C)C)N(C)C	-26	-24	27*	33*	-7	-11
O=C(/C=C/c1ccccc1)NCCc1cnc[nH]1	-2	2	1	-8	1	-7
CC(C)C[C@@H]1COc2cccc(N3CCN(C)CC3)c2S(=O)(=O)N1	-22	.	99*	.	-7	.
O=C(Nc1cccc(Cl)c1)OC1CN2CCC1CC2 (centres undefined)	-27	-18	29*	37	9	6
CC1(C)CN=C(Nc2ccc(F)c(F)c2)S1	-6	6	0	-13	18	20*
C[N+]1(C)C2CCC1CC(OC(=O)c1ccccc1)C2 (centres undefined)	-22	-9	6	12	-18	-8
C[N+]1([O-])[C@@H]2CC(OC(=O)[C@H](CO)c3ccccc3)C[C@H]1[C@@H]1O[C@@H]12 (some centres undefined)	-18	-26	98*	100*	-1	-9
COc1ccc(OC)c(CN2CCN(C(=O)Cc3ccccc3)CC2)c1	1	-3	3	-2	-3	-8
N#Cc1ccc(NC(=O)CN2CCCC2)cc1Cl	1	1	11	-1	2	-5
CN1CCc2nc(N)c(C#N)c(-c3ccccc3)c2C1	-22	-20	9	34*	-8	-8
CCCCC(=O)N/N=C/c1c(O)n(-c2cccc3ccccc23)c(=O)[nH]c1=O	5	7	1	-9	4	-2
COC(=O)C1=C(c2ccc(F)cc2OCc2ccccc2)C[C@@H]2CC[C@H]1N2C(=O)N1CCC(O)CC1	-18	0	8	1	2	-8
O=C(Nc1cccc(Cl)c1)OCC#CCN1CCCC1	-23	-23	17	62*	-3	45*
CCOC(=O)[C@]12Cc3cc(Cl)ccc3[C@H]1N(C1CCCCC1)C(=O)c1ccccc12	12	.	2	.	24*	.
CC1(C)CN=C(Nc2ccc(F)c(Cl)c2)S1	-1	1	3	-10	15	12
Nc1ncc([N+](=O)[O-])s1	-1	-4	1	4	1	-2
CCCCn1nnnc1C(CC)N1CCC2(CC1)C(=O)NCN2c1ccccc1 (centres undefined)	-2	11	1	-12	4	-5
O=C(Nc1ccccc1Cl)OC1CN2CCC1CC2 (centres undefined)	-32	-22	25	54*	-16	-4
O=C(N/N=C/C1C(=O)NC(=S)N(c2ccccc2)C1=O)c1cc(Br)c(O)c(Br)c1 (centres undefined)	-19	0	30*	1	1	0
CCC(C)NC(=O)c1c(N)n(Cc2ccc3c(c2)OCO3)c2nc3ccccc3nc12 (centres undefined)	19*	8	-5	-30	9	1
O=P(Nc1cccc(Cl)c1)(Oc1ccccc1)Oc1ccccc1	-11	-8	10	24	1	-5
SMILES	M5 PAM	M1 PAM	CHRM5 antagonist	M1 antag	CHRM5 agonist	M1 ag
CC12C=CC(=O)CC1CCC1C2CCC2(C)C(O)C(O)CC12 (centres undefined)	-24	-12	35*	29	5	2
O=C1NCN(c2ccccc2)C12CCN(C(c1ccccc1)c1nnnn1-c1ccc3c(c1)OCCO3)CC2 (centres undefined)	-6	20	12	5	4	17*
O=C(Nc1ccccc1F)OC1CN2CCC1CC2 (centres undefined)	-22	-16	10	24	-19	-7
O=C(Nc1ccc(Cl)cc1)OC1CN2CCC1CC2 (centres undefined)	-30	-14	31*	21	-13	0
CO[C@@H]1C=CC23c4cc5c(cc4CO[C@]2(O)CN(C)[C@H]3C1)OCO5 (some centres undefined)	12	15	-6	-1	-1	4
CCOc1ccc(-c2c(C)n(-c3ccc(OCC)cc3)c3[n+]2CCCCC3)cc1	-30	-10	35*	30	-4	0
O=NN1CCCCC1	3	9	-4	-12	4	-2
O=C(O)c1ccccc1NC(=O)N1C[C@H]2C[C@@H](C1)c1cccc(=O)n1C2	-5	4	4	-5	4	-3
CC(C)n1c(=O)c(C=Nc2cccc([N+](=O)[O-])c2)c(O)n(CCc2ccccc2)c1=O	-5	-5	8	-4	0	-3
CCN1CCN(C(=O)Cc2c(C)n(C(=O)c3ccc(Cl)cc3)c3ccc(OC)cc23)CC1	4	7	1	-16	-8	-7
O=C(N/N=C/c1c(O)n(C2CCCCC2)c(=S)[nH]c1=O)c1ccccc1	-3	-10	7	6	-4	-5
CN1CCc2nc3sc(C#N)c(N)c3c(-c3cccs3)c2C1	-1	-4	4	3	-6	-15
O=C1NCN(c2ccccc2)C12CCN(C(c1cccs1)c1nnnn1-c1ccc3c(c1)OCCO3)CC2 (centres undefined)	-1	14	5	-35	8	5
Clc1ccc(NC2=NCCCS2)cc1Cl	-6	-14	21	4	-3	-10
C[C@]12C=CC(=O)C=C1C=C[C@@H]1C2CC[C@]2(C)C(=O)CCC12 (some centres undefined)	3	20	8	-22	-2	-1
